# High-throughput results deposited in PubChem BioAssay by several laboratories.
# SR-BI DiI-HDL act – enhances SR-BI lipid uptake from DiI-HDL; AID 504775; 320,000 tested, 0.096% active; activation, % at 12.5 µM; CHO ldlA[mSR-BI] cells, DiI-HDL uptake fluorescence, 3 h; 100 = double the neutral-control signal;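 active means mean replicate activation of at least 60% and every replicate at or above 60%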;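 further: 0% = median plate neutral-control signal and 100% = twice that signal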
#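 Assay system: LDL receptor-deficient CHO ldlA cells overexpressing murine SR-BI / Medium: BSA-supplemented, HEPES-buffered Ham's F12, pH 7.4 / Probe or stimulus: DiI-labelled HDL at 10 µg/mL final / Timing: compound with DiI-HDL co-incubation, 3 h at 37 °C / Technique: bottom-read cell fluorescence after medium removal, ex 550/em 595 nm / Measure: HDL uptake via cellular fluorescence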
# UBC13 inh – blocks human UBC13 polyubiquitin chain formation | P61088 | TR-FRET | inhibition, % at 20 µM | 330,000 tested, 0.47% active; in the data active means inhibition above about 45%, passing the limit was not always enough
# Neddyl block – inhibitors of human cullin neddylation; TR-FRET cullin neddylation, biochemical; inhibition, % at 25 µM; 360,000 tested, 0.58% active; in the data active means inhibition above about 36%
# SR-BI DiI inh – blocks mouse SR-BI lipid uptake from DiI-HDL. AID 488896. ldlA[mSR-BI] CHO cells, DiI-HDL uptake fluorescence, 3 h. 320,000 tested, 0.96% active. inhibition, % at 12.5 µM;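 active means mean replicate inhibition of at least 70% and a set share of replicates each scoring 70 or more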;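 further: 0% = median of neutral control wells and 100% = median of positive control wells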
# Target sequence (Q61009 whole entry, looked up): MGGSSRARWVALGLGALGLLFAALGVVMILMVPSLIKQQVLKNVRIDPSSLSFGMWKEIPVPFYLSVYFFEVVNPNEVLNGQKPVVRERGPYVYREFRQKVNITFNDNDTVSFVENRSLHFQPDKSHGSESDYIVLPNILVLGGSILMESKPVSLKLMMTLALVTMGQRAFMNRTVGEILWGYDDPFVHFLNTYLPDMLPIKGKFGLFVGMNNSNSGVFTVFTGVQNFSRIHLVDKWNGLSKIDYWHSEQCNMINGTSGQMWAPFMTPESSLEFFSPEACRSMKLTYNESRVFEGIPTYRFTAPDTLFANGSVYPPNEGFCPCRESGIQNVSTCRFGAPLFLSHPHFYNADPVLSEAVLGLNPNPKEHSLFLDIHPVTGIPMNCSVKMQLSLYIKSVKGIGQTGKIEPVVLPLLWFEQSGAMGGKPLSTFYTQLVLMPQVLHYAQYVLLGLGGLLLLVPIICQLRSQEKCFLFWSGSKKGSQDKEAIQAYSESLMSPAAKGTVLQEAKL
# Neddyl conf – cullin neddylation inhibition, confirmation. TR-FRET cullin neddylation biochemical assay. calls only at 25 µM. shares compounds with Neddyl block. 1,800 tested, 13% active; in the data active means inhibition above about 40%;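 further: neddylation substrate is the cullin 1 ring ligase complex with SKP2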
# Active calls of the source: *; i = inactive; nt = no result given; + = active, no number. Rows were chosen to be rich in hits. Some 1.9% of all compounds tested hit in one or more screens of this group.
SMILES,SR-BI DiI-HDL act,UBC13 inh,Neddyl block,SR-BI DiI inh,Neddyl conf
CCCCn1c(=NC(=O)c2ccc3c(c2)OCO3)c(C#N)cc2c(=O)n3cccc(C)c3nc21,6,-32,55*,-6,i
COc1ccc(C(=O)COC(=O)CNC(=O)c2ccccc2)cc1F,7,-10,5,-7,nt
COc1ccc(NC(=O)N2c3ccc(OC)cc3C(C)=CC2(C)C)cc1,-14,5,45*,14,nt
Cc1cc(C)c(S(C)(=O)=O)c(=O)[nH]1,5,4,8,-5,nt
CCOCCCn1c(=N)c(S(=O)(=O)c2ccc(C)cc2)cc2c(=O)n3cc(C)ccc3nc21,nt,6,nt,nt,nt
COc1ccc(-c2cc(C(=O)OCC(=O)NC3CC3)c3ccccc3n2)cc1,-34,36,56*,34,nt
CCCCC(CC)C(=O)Nc1cc(=O)[nH]c2nc3ccccc3n12 (stereo not given),410*,-1,24,-410,nt
Cc1cn(-c2cccnc2)c(C)c1CNC[C@H]1O[C@@H](n2cnc3c(N)ncnc32)[C@H](O)[C@@H]1O,-2,-9,75*,2,i
Cc1[nH]nc2c1C(c1ccc(O)cc1)C1=C(CC(C)(C)CC1=O)N2 (stereo not given),3,-9,45*,-3,i
O=C(N1CCCCC1)N1CCN(S(=O)(=O)c2ccc(Cl)cc2)CC1,27,-8,0,-27,nt
COc1ccc(C(=O)Nn2c(SCc3cccc([N+](=O)[O-])c3)nc3ccccc3c2=O)cc1,-5,43,5,5,nt
Cc1c(-c2nc(-c3ccc(C(F)(F)F)cc3)no2)n(C)oc1=O,10,2,42*,-10,i
COCOCCn1cc(CN2CCS(=O)(=O)N(Cc3ccc(-c4cccc(CO)c4)cc3)C(CC(C)C)C2=O)nn1 (stereo not given),nt,nt,-4,nt,nt
COCCCn1c(C)cc(C(=O)CN2c3cccc4cccc(c34)S2(=O)=O)c1C,-32,3,37*,32,i
CC(=O)Nc1cccc(NC(=O)CN2c3cccc4cccc(c34)S2(=O)=O)c1,-2,4,43*,2,i
O=C(c1cccc([N+](=O)[O-])c1)N1CCN(c2ccc(N3CCOCC3)nn2)CC1,13,-5,-13,-13,nt
CC(C)OC(=O)c1cc(C(=O)c2cc(F)ccc2O)coc1=N,4,-9,13,-4,nt
CC(c1nc2ccccc2c(=O)[nH]1)N1CCN(S(=O)(=O)c2ccc(F)c(Cl)c2)CC1 (stereo not given),nt,nt,-3,nt,nt
COc1ccc(-c2cc3ccc(OCC(N)=O)cc3oc2=O)cc1OC,3,0,42*,-3,i
CCc1cc(=O)oc2c(C)c(OCC(=O)N3CCC(C(=O)O)CC3)ccc12,-3,8,43*,3,+
O=C(NNC(=O)c1ccc2ccccc2c1O)NC1CCCCC1,nt,15,41*,90*,i
COc1cc(/C=C/C(=O)NCCN2CCOCC2)cc(OC)c1OC,1,12,44*,-1,i
Oc1cccc(C2c3[nH]c4ccccc4c3CCN2Cc2ccoc2)c1 (stereo not given),-1,-2,17,1,nt
CCOC(=O)c1c(C)[nH]c(C(=O)COc2ccc3ccc(=O)oc3c2)c1C,12,5,-6,-12,nt
Cc1ccc(F)cc1NC(=O)CCc1c(C)nn(-c2ccc(N3CCCCC3)nn2)c1C,-81,1,-8,81*,nt
SMILES,SR-BI DiI-HDL act,UBC13 inh,Neddyl block,SR-BI DiI inh,Neddyl conf
COc1ccc2cc(C(=O)N/N=C/c3cc(OC)c(OC)c(OC)c3)[nH]c2c1,-11,4,43*,11,+
O=C(Nc1nc2c(Cl)cccc2s1)C1CC1,28,10,-9,-28,nt
CCOc1cc(OCC)cc(C(=O)N2CCC[C@H]2C(=O)N2CCC[C@H]2C(=O)N[C@H](C)c2ccccc2)c1,nt,nt,-8,nt,nt
COc1cc(NC(=O)C2=C(N3CCOCC3)/C(=C\c3ccc(N(C)C)cc3)CCC2)cc(OC)c1OC,-74,-6,22,74*,nt
Cc1ccc2ccc(C#N)cc2c1O,nt,nt,43*,nt,+
Cn1cnc(S(=O)(=O)N2CCCCC2c2cc(C(=O)NCc3ccc(Cl)c(Cl)c3)no2)c1 (stereo not given),nt,nt,-9,nt,nt
O=C(NNC(=O)c1cc(Cl)ccc1O)c1cccc(S(=O)(=O)N2CCOCC2)c1,-107,-12,17,107*,nt
O=C(Nc1ccc2ccccc2c1)c1ccc2[nH]c(=O)c(=O)[nH]c2c1,nt,-6,-20,nt,nt
O=c1ccc(/C=C/c2ccccc2)nn1Cc1ccc(F)cc1,14,5,45*,-14,i
COCCN(C(=O)COC(=O)c1oc2ccc(OC)cc2c1C)c1c(N)n(Cc2ccccc2)c(=O)[nH]c1=O,-3,-6,nt,3,nt
O=C(O)CN1C(=O)/C(=C/C=C/c2ccccc2)SC1=S,32,-18,-13,-32,nt
Cc1cccc(SCC(=O)Nc2ccc3c(c2)OCCO3)c1,4,3,-10,-4,nt
COc1cc(NC(=O)Cc2ccccc2)ccc1NC(=O)c1ccccc1,-47,8,43*,47,i
COCCNC(=O)c1cnn2c(C(F)F)cc(-c3ccccc3)nc12,14,13,41*,-14,i
CCCOc1ccc(-c2c(C(=O)N/N=C/c3ccc(C)o3)nnn2-c2nonc2N)cc1,-78,0,nt,78*,nt
CCCCCCCNC(=O)C1(CC2CC(c3ccc(Cl)cc3)=NO2)CCN(C(=O)OC(C)(C)C)CC1 (stereo not given),41,4,-8,-41,nt
COCCNc1nc2ccccc2nc1NS(=O)(=O)c1ccc(C)cc1C,6,-2,38*,-6,+
CCOC(=O)c1snc2c(=O)[nH]cnc12,3,32,49*,-3,i
COC(=O)COc1ccc2oc(=O)cc(-c3cc4cccc(OC)c4o3)c2c1,37,6,42*,-37,i
CCOC(=O)[C@@H](NC(=O)/C=C/[C@H]1O[C@@H](n2cc(C)c(=O)[nH]c2=O)C[C@@H]1O)C(C)C,nt,nt,4,nt,nt
CCOC(=O)C1(C)CCCN(C(=O)COc2ccccc2)C1 (stereo not given),nt,nt,0,nt,nt
CC1CN(C(=O)CCNC(=O)c2ccc(Br)cc2)CC(C)O1 (stereo not given),6,-2,5,-6,nt
CCC1CCCN1Cn1cnc2c([nH]c3ccccc32)c1=O (stereo not given),2,11,41*,-2,i
CC(=O)c1ccc(NC(=O)CN2c3cccc4cccc(c34)S2(=O)=O)cc1,-7,-1,48*,7,i
COCCSc1nc(N)c2c3c(sc2n1)CN(C)CC3,8,0,43*,-8,i
O=C(Cn1nnc(-c2cc(C(F)(F)F)cc(C(F)(F)F)c2)n1)NNC(=S)Nc1ccc(Cl)cc1,nt,-28,59*,nt,i
COc1ccc(/C=C/CN2CCCC(CCC(=O)NCc3ccc(F)c(F)c3)C2)cc1 (stereo not given),5,6,8,-5,nt
COc1ccc(NC(=O)CSc2nc3nc(-c4cccs4)cc(C(F)(F)F)c3c(=O)[nH]2)c(OC)c1,-9,-10,54*,9,i
O=c1oc2cccnc2n1CCS(=O)(=O)c1ccc(F)cc1,12,6,38*,-12,i
Cc1cc2c(c(N)n1)c(=O)oc1ccccc12,11,19,40*,-11,i
